According to paper PMC12627342 (Journal of Advanced Research, 2025):

Columns and labels:
E. aerogenes (MDR) = test: MIC assay; format: cell-based; conditions: Gram-negative
Method in brief: (§1)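 Broth microdilution: test compound dissolved in physiological saline, two-fold serially diluted across wells (50 μL broth each). 50 μL bacterial suspension added (1.0 × 10⁶ CFU/mL). Incubation 16 h at 37 °C with constant agitation. MIC read visually together with absorbance at 600 nm. Each sample run in triplicate.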

S. aureus (MDR) = test: MIC assay; format: cell-based; conditions: Gram-positive
Method in brief: as §1

B. subtilis ATCC 6633 = test: MIC assay; format: cell-based; conditions: B. subtilis ATCC 6633, Gram-positive
Method in brief: as §1

C. freundii (MDR) = test: MIC assay; format: cell-based; conditions: Gram-negative
Method in brief: as §1

A. baumannii (MDR) = test: MIC assay; format: cell-based; conditions: Gram-negative
Method in brief: as §1

E. coli ATCC 25922 = test: MIC assay; format: cell-based; conditions: E. coli ATCC 25922, Gram-negative
Method in brief: as §1

Gram-negative bacteria = test: Geometric mean of MICs and selectivity index, Gram-negative bacteria; format: cell-based; conditions: geometric mean of MICs
Gram-positive bacteria = test: Geometric mean of MICs and selectivity index, Gram-positive bacteria; format: cell-based; conditions: geometric mean of MICs
all bacteria tested = test: Geometric mean of MICs and selectivity index, all bacteria; format: cell-based; conditions: geometric mean of MICs against all bacteria
Method in brief: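 Geometric mean of the broth-microdilution MICs (μM) across all bacterial strains tested. It serves as the denominator of the selectivity index, SI = HC₅₀ (μM) / GM.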

Cytotoxicity assay = format: cell-based, human
Method in brief: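 293T human embryonic kidney cells were seeded and grown 24 h, then exposed for 24 h to a concentration series of test compound in DMEM. CCK-8 reagent was added for 2 h at 37 °C, and absorbance was read at 450 nm. Five replicates per sample.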

[1] = system: human red blood cells (hRBCs); test: Hemolytic assay; format: cell-based; conditions: median hemolytic concentration, 5 % hRBCs, 1 h, 37 °C
Method in brief: (§2)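 Human erythrocytes from heparinised blood, washed three times in PBS (centrifuged 1800 rpm, 4 °C, 5 min), used as a 5 % (v/v) suspension. Peptide two-fold dilutions in PBS, final 0.78–50 μM. Incubation 1 h at 37 °C, then 3000 rpm for 5 min; supernatant hemoglobin read at A405. Controls: PBS (0 %) and 1 % Triton X-100 (100 %). Five replicates; HC₅₀ derived as median hemolytic concentration.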

Plasma stability by HPLC = format: in vitro ADME; conditions: human, human plasma 25 % (v/v)
Method in brief: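 An 8 mM aqueous stock of peptide (1 mL) was added to 3 mL of 25 % (v/v) human plasma and incubated at 37 °C with agitation, sampling from 0–48 h and up to 14 days. Each sample was quenched with an equal volume of 90 % acetonitrile/10 % TFA, cooled to 4 °C and spun at 10000 rpm for 10 min. Supernatant was quantified by HPLC against standard curves (0.0625–8 mM). Triplicates.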

Hemolytic assay = format: cell-based, human
Method in brief: as §2

[2] = commercially available antimicrobial peptide drug; cited from earlier work

Row | Substance | MIC (E. aerogenes (MDR)) | MIC (S. aureus (MDR)) | MIC (B. subtilis ATCC 6633) | MIC (C. freundii (MDR)) | MIC (A. baumannii (MDR)) | MIC (E. coli ATCC 25922) | GM- (Gram-negative bacteria) | GM+ (Gram-positive bacteria) | GMall (all bacteria tested) | CC50 (Cytotoxicity assay) | HC50 [1] | half-life at 2 mM (Plasma stability by HPLC) | hemolysis at 50 µM (Hemolytic assay) | half-life [2]
1 | Ac-GLFKFLRKFFNFIKR-NH2 [P-γ, Ac-GLFKFLRKFFNFIKR-NH2] | 50 µM | 50 µM | 12.5 µM | 50 µM | 12.5 µM | 12.5 µM |  |  |  |  |  |  |  | 
2 | Ac-GLFKFLRKFFNKIKR-NH2 [P-β, Ac-GLFKFLRKFFNKIKR-NH2] | 12.5 µM | 6.25 µM | 6.25 µM | 6.25 µM | 6.25 µM | 6.25 µM | 7.43 µM | 6.25 µM | 7.02 µM | 28.2 µM | 136.69 µM |  |  | 
3 | Ac-GLRKALRKFANKIKR-NH2 [P-α-05, Ac-GLRKALRKFANKIKR-NH2] | 50 µM | 50 µM | 25 µM | 50 µM | 50 µM | 50 µM |  |  |  |  |  |  |  | 
4 | Ac-GLRKFLRKFFNKIKR-NH2 [P-α, Ac-GLRKFLRKFFNKIKR-NH2] | 12.5 µM | 6.25 µM | 6.25 µM | 6.25 µM | 6.25 µM | 6.25 µM | 14.87 µM | 6.25 µM | 7.02 µM |  |  | 15.3 h | 1.5% | 
5 | Ac-GLRKILRKFINKIKR-NH2 [P-α-03, Ac-GLRKILRKFINKIKR-NH2] | 12.5 µM | 6.25 µM | 3.125 µM | 6.25 µM | 6.25 µM | 3.125 µM |  |  |  |  |  |  |  | 
6 | Ac-GLRKLLRKFLNKIKR-NH2 [P-α-04, Ac-GLRKLLRKFLNKIKR-NH2] | 6.25 µM | 3.125 µM | 3.125 µM | 3.125 µM | 6.25 µM | 3.125 µM | 4.42 µM | 3.13 µM | 3.94 µM | 193 µM | >1000 µM | 17.4 h |  | 
7 | Ac-GLRKMLRKFMNKIKR-NH2 [P-α-06, Ac-GLRKMLRKFMNKIKR-NH2] | 25 µM | 12.5 µM | 6.25 µM | 6.25 µM | 12.5 µM | 12.5 µM |  |  |  |  |  |  |  | 
8 | Ac-GLRKVLRKFVNKIKR-NH2 [P-α-01, Ac-GLRKVLRKFVNKIKR-NH2] | 50 µM | 25 µM | 6.25 µM | 6.25 µM | 12.5 µM | 12.5 µM |  |  |  |  |  |  |  | 
9 | Ac-GLWKWLRKFWNKIKR-NH2 [P-β-02, Ac-GLWKWLRKFWNKIKR-NH2] | 25 µM | 25 µM | 6.25 µM | 12.5 µM | 12.5 µM | 12.5 µM |  |  |  |  |  |  |  | 
10 | Polymyxin B [reference compound] |  | 25 µM | 1.56 µM |  | 0.78 µM | 0.78 µM |  |  |  |  |  |  |  | 
11 | polymyxin E |  |  |  |  |  |  |  |  |  |  |  |  |  | 0.39 h
